Reference: ChEMBL document CHEMBL5154824, “Design and synthesis of multifunctional microtubule targeting agents endowed with dual pro-apoptotic and anti-autophagic efficacy” (Eur J Med Chem, 2022)
Values belong to the compound of their own block, whether it stands above or below them. Active and inactive are the calls of the source. The calls are words filed in the database; no cut-off is given here.

Assays:
SCC-4 [1] = test: Cytotoxicity against human SCC-4 cells assessed as reduction in cell viability measured after 48 hrs by alamar blue viability assay; assay type: functional, cell-based; conditions: SCC-4, 48 h
Procedure, shortened: (§1)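 Oral squamous carcinoma cells were exposed for 48 h to at least 8 increasing concentrations. Viability was read by AlamarBlue. IC50 is the concentration that halves viability, taken as the mean ± SD of at least three independent experiments.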

[2] = Induction of Pro-apoptosis in human HL-60 cells assessed as increase in apoptotic cells at 10 uM after 48 hrs by Annexin-V/PI-staining based flow cytometry; assay type: functional
Ca9-22 = test: Cytotoxicity against human Ca9-22 cells assessed as reduction in cell viability measured after 48 hrs by alamar blue viability assay; assay type: functional, cell-based; conditions: Ca9-22, 48 h; procedure, shortened: as §1
SCC-4 [3] = test: Induction of autophagy in human SCC-4 cells assessed as increase in LC3-II to LC3-I ratio at 10 uM incubated for 30 mins in presence of EBSS followed by compound addition and measured after 3 hrs by Western blot analysis; assay type: functional, cell-based
Procedure, shortened: (§2)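 SCC4 cells were pre-incubated with or without EBSS for 30 min, then given 10 μM compound, with 10 μM chloroquine as reference, for 3 h. LC3-I/II was assessed by Western blot with GAPDH loading control. The LC3-II/LC3-I ratio came from densitometry, as mean ± SEM of four experiments, with an unpaired one-tailed t-test.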

SCC-4 [4] = test: Induction of apoptosis in human SCC-4 cells assessed as increase in apoptotic cells at 2 uM after 48 hrs by Annexin V-FITC/PI staining based flow cytometry method; assay type: functional, cell-based
Procedure, shortened: (§3)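 SCC4 cells were treated at 0.5 or 2 μM for 48 h, then stained with Annexin V/PI and analysed by flow cytometry. Data are mean ± SEM of three independent experiments, with an unpaired one-tailed t-test versus vehicle.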

SCC-4 [5] = test: Induction of apoptosis in human SCC-4 cells assessed as increase in apoptotic cells at 0.5 uM after 48 hrs by Annexin V-FITC/PI staining based flow cytometry method; assay type: functional, cell-based; procedure, shortened: as §3
SCC-4 [6] = test: Induction of autophagy in human SCC-4 cells assessed as increase in LC3-II to LC3-I ratio at 10 uM in absence of EBSS measured after 3 hrs by Western blot analysis; assay type: functional, cell-based; procedure, shortened: as §2
[7] = Induction of Pro-apoptosis in human HL-60 cells assessed as increase in apoptotic cells at 10 uM after 24 hrs by TMRM dye based flow cytometric analysis; assay type: functional
[8] = Induction of Pro-apoptosis in human HL-60 cells assessed as increase in apoptotic cells at 25 uM after 24 hrs by TMRM dye based flow cytometric analysis; assay type: functional
NIH3T3 = test: Cytotoxicity against mouse NIH3T3 cells assessed as inhibition of cell growth measured after 24 hrs by neutral red uptake assay; assay type: functional, cell-based; conditions: NIH3T3, 24 h
Procedure, shortened: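 Neutral red uptake viability test. NIH3T3 fibroblasts or primary human oral epithelial cells were exposed to compound at 0.1 to 120 μM. EC50 was derived, with SD below 5%.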

KYSE-520 cell line [9] = test: Cytotoxicity against human KYSE520 cells assessed as inhibition of cell growth measured after 72 hrs by alamar blue viability assay; assay type: functional, cell-based; conditions: KYSE-520, 72 h
Procedure, shortened: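 KYSE-520 oesophageal cells were exposed to at least 8 increasing concentrations for 48 h or 72 h. Viability was read out to give IC50, as the mean ± SD of at least three independent experiments.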

KYSE-520 cell line [10] = test: Induction of apoptosis in human KYSE520 cells assessed as increase in apoptotic cells at 3 to 10 uM after 72 hrs by Annexin V-FITC/PI staining based flow cytometry method; assay type: functional, cell-based; conditions: dose 3-10 µM
Procedure, shortened: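 KYSE-520 cells were treated at 3 and 10 μM for 72 h, then analysed by flow cytometry after Annexin V/PI dual staining.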

HL-60 [11] = test: Induction of autophagy in human HL-60 cells assessed as increase in p62 protein level at 10 uM […] by Immunoblotting analysis; assay type: functional, cell-based
[12] = Cytotoxicity against human SKGT4 cells assessed as inhibition of cell growth measured after 72 hrs by MTT assay; assay type: functional, cell-based; conditions: SKGT4, 72 h
Procedure, shortened: (§4)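 Oesophageal adenocarcinoma lines were exposed to at least 8 increasing concentrations for 72 h. Viability was measured by MTT. IC50 is the mean ± SD of at least three independent experiments.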

HL-60 [13] = test: Induction of autophagy in human HL-60 cells assessed as increase in LC3-II protein level at 10 uM in presence of chloroquine […] by Immunoblotting analysis; assay type: functional, cell-based
HL-60 [14] = test: Induction of autophagy in human HL-60 cells assessed as increase in LC3-II protein level at 10 uM measured up to 1 hr by Immunoblotting analysis; assay type: functional, cell-based
Emu-TCL1 = test: Induction of apoptosis in mouse Emu-TCL1 cells model of CLL assessed as mitochondrial membrane depolarization at 10 uM after 48 hrs by TMRM dye based flow cytometric analysis; assay type: functional, cell-based
Procedure, shortened: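 Splenocytes from Eμ-TCL1 leukaemic mice were treated with 10 μM or DMSO vehicle for 48 h, then TMRM-loaded. Flow cytometry gave the percentage of TMRM-low cells as mean ± SD (n = 3).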

OE19 = test: Cytotoxicity against human OE19 cells assessed as inhibition of cell growth measured after 72 hrs by MTT assay; assay type: functional, cell-based; conditions: OE19, 72 h; procedure, shortened: as §4
[15] = target: Nuclear factor NF-kappa-B complex (Homo sapiens) (UniProt Q00653+P19838+Q04206); test: Inhibition of NF-kappaB phosphorylation in human HL-60 cells at 10 uM measured after 2 hrs by Immunoblotting analysis; assay type: cell-based
Chain of Nuclear factor NF-kappa-B complex (Homo sapiens) (P19838 whole entry, looked up): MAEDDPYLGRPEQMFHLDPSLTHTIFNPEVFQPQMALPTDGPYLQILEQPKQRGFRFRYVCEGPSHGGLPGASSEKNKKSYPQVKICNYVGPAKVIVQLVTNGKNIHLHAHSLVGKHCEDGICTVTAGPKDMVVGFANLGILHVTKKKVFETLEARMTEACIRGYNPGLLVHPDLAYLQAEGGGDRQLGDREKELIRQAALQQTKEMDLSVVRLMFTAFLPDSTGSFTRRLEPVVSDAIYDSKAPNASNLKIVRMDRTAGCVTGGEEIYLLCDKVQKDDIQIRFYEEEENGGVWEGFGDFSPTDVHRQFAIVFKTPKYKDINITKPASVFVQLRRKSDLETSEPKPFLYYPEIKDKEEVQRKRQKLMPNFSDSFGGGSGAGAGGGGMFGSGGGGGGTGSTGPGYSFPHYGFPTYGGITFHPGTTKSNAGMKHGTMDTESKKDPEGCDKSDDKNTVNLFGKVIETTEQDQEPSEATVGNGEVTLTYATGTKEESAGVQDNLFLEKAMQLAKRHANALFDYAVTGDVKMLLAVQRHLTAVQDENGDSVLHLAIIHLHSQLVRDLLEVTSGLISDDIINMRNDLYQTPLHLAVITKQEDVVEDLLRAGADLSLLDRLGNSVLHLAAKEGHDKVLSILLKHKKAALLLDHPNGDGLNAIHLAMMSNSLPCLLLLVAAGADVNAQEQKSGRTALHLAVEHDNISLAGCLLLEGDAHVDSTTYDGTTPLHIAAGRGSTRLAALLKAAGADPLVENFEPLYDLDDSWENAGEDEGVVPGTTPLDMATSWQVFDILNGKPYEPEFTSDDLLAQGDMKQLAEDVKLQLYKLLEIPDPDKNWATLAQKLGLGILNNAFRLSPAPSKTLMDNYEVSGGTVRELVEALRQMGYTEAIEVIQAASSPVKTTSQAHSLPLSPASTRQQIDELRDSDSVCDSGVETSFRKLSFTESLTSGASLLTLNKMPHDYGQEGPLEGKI
Chain of Nuclear factor NF-kappa-B complex (Homo sapiens) (Q00653 whole entry, looked up): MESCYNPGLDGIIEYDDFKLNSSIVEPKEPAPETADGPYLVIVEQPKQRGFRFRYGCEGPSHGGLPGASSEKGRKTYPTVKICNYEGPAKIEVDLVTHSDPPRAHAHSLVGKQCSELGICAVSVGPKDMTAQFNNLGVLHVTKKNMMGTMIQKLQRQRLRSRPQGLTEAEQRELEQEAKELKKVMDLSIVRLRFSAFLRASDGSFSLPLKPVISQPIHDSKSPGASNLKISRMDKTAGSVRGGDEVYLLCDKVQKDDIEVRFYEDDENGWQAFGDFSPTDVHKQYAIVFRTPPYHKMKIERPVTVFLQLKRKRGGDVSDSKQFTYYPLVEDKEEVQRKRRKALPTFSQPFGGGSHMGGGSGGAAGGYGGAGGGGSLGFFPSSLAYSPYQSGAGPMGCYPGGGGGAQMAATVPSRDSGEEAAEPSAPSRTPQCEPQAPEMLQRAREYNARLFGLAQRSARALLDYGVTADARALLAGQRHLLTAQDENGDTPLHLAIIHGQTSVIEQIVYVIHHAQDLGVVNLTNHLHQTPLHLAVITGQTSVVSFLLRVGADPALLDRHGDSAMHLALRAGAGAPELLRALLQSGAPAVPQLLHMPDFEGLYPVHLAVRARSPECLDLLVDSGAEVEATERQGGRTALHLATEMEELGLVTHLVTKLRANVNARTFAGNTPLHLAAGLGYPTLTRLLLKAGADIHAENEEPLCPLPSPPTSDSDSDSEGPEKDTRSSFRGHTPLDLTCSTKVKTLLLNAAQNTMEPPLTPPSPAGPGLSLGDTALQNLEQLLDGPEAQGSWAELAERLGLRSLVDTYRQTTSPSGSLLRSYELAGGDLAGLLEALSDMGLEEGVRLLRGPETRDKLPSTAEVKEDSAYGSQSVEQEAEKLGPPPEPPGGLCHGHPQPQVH
Chain of Nuclear factor NF-kappa-B complex (Homo sapiens) (Q04206 whole entry, looked up): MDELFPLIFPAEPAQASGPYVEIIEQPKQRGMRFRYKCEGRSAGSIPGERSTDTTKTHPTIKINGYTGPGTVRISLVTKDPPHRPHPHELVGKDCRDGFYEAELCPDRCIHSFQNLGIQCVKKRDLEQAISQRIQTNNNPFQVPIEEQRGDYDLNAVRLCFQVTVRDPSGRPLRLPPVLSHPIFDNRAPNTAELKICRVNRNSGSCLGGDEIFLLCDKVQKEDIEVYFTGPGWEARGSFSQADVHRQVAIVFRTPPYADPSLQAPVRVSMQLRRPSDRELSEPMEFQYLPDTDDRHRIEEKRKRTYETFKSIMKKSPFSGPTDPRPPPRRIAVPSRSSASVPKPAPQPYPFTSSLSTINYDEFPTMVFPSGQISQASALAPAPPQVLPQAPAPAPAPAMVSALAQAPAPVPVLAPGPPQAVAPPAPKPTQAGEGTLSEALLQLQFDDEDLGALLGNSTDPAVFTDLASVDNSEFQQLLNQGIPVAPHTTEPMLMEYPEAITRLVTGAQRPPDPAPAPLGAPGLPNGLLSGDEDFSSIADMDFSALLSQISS
Procedure, shortened: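 HL-60 cells were treated at 10 μM or with DMSO vehicle for 2 h. Phospho-NF-κB and phospho-Erk1/2 were immunoblotted and quantified by densitometry relative to β-tubulin. Data are mean ± SD (n = 2), analysed by one-way ANOVA.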

OE33 = test: Cytotoxicity against human OE33 cells assessed as inhibition of cell growth measured after 72 hrs by MTT assay; assay type: functional, cell-based; conditions: OE33, 72 h; procedure, shortened: as §4
[16] = Induction of Pro-apoptosis in human HL-60 cells assessed as increase in apoptotic cells at 20 uM after 48 hrs by TMRM dye based flow cytometric analysis; assay type: functional
[17] = Induction of Pro-apoptosis in human HL-60 cells assessed as increase in apoptotic cells at 50 uM after 48 hrs by TMRM dye based flow cytometric analysis; assay type: functional

Compound: CN(C)C(=O)OC1=C(c2cccc3ccccc23)Oc2ccccc2-n2cccc21
- IC50 (SCC-4 [1]): 160 nM
- Activity [2]: >=70%
- IC50 (Ca9-22): 170 nM

Compound: CC(=O)OC1=C(c2cccc3cccnc23)Oc2cc3ccccc3cc2-n2cccc21
- Activity (SCC-4 [3]): Active
- IC50 (SCC-4 [1]): 130 nM
- Activity [2]: >=70%
- Activity (SCC-4 [4]): Active
- Activity (SCC-4 [5]): Active
- Activity (SCC-4 [6]): Active

Compound: CC(=O)OC1=C(c2cccc3ccccc23)Oc2cc3c(cc2-n2cccc21)OCCO3
- Activity [7]: >=50%
- Activity [8]: >=50%
- EC50 (NIH3T3): 100 nM

- inhibition [15]: Active
Compound: CC(=O)OC1=C(c2cccc3ncccc23)Oc2cc3ccccc3cc2-n2cccc21
- Activity (SCC-4 [3]): Active
- IC50 (KYSE-520 cell line [9]): 138000 nM
- Activity (KYSE-520 cell line [10]): Active
- Activity [2]: >=70%
- Activity (HL-60 [11]): Active
- IC50 [12]: 510 nM
- Activity (HL-60 [13]): Active
- Activity (HL-60 [14]): Active
- Activity (Emu-TCL1): Active
- IC50 (OE19): 730 nM
- IC50 (OE33): 320 nM
- Activity (SCC-4 [6]): Active

Compound: O=C(OC1=C(c2cccc3ncccc23)Oc2cc3ccccc3cc2-n2cccc21)c1cccnc1
- Activity [2]: >=70%
- Activity (HL-60 [11]): Active
- Activity (HL-60 [13]): Active
- Activity (HL-60 [14]): Active
- Activity (Emu-TCL1): Active
- EC50 (NIH3T3): 6000 nM

Compound: CCN(CC)C(=O)OC1=C(c2cccc3ccccc23)Oc2ccc(N3CCN(C)CC3)cc2-n2cccc21
- Activity [2]: <30%
- Activity (Emu-TCL1): Active
- EC50 (NIH3T3): 5000 nM

Compound: CC(=O)OC1=C(c2cccc3ccccc23)Oc2ccc(N3CCN(C(C)=O)CC3)cc2-n2cccc21
- Activity [16]: <30%
- Activity [17]: >=70%

Compound: CC(C)(C)OC(=O)N1CCC(C(=O)OC2=C(c3cccc4ncccc34)Oc3cc4ccccc4cc3-n3cccc32)CC1
- Activity [2]: >=30%
- Activity (Emu-TCL1): Active
- EC50 (NIH3T3): 6000 nM
